The list is not random: actives were taken first. Their share in the collection is about 1.2%.
proCasp3 act = activates human procaspase-3 | P42574 | recombinant procaspase-3 D3A, Ac-DEVD-pNA absorbance 405 nm | activation, % at 8.5 µM | 0.11% of 330,000 active;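 active = activation above the mean of all tested compounds plus 3 SD, cut at about 21% in these data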;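 note: 0% = DMSO alone and 100% = DMSO wells spiked with extra 5 µM PC-3 D3A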
Target sequence (P42574 whole entry D9A/D28A/D175A): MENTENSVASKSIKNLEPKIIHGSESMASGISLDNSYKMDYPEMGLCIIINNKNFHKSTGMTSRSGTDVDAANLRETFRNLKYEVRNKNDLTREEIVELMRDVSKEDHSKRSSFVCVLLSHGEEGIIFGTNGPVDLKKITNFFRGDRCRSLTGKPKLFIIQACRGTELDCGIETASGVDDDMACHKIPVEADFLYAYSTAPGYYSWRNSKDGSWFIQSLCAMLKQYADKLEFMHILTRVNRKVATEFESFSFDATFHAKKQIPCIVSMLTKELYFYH
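Evaluation: percent activation relative to control range; Material: Procaspase-3 D3A mutant, all three cleavage aspartates alanine; Compound: single dose, 8.5 µM nominal compound, 0.8% DMSO; Replication: one well per compound; Signal: absorbance at 405 nm, 0 and 120 min; Schedule: 1 h preincubation plus 2 h reaction at 25 °C.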
MsrA inhibitor = bovine MsrA inhibition; 0.75% of 360,000 active; purified bovine MsrA, absorbance read-out; AID 651718; inhibition, % at 15.5 µM;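 note: 0% = vehicle wells with enzyme and 100% = reference inhibitor wells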
procasp7 counter = activates human procaspase-7, counter-screen for procaspase-3 activators; recombinant procaspase-7, Ac-DEVD-pNA absorbance 405 nm; D23A/D198A/D206A triple mutant, cannot self-cleave; scale: DMSO 0, 5 µM enzyme 100; activation, % at 8.5 µM; 0.093% of 330,000 active;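 active = percent activation above the screen-wide mean plus 3 SD, cut at about 25% in these data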
Target sequence (P55210 whole entry D23A/D198A/D206A): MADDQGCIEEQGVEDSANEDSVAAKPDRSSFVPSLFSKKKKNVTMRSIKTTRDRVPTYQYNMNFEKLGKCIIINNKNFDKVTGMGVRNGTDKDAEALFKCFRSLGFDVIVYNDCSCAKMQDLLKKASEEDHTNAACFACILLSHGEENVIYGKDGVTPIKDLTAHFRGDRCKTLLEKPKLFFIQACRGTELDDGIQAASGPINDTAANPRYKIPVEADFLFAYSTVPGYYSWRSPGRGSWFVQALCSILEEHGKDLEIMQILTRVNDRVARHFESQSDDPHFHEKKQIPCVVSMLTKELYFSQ
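signal = Epi-absorbance of released pNA at 405 nm, two timepoints | assay system = Uncleavable procaspase-7 mutant enzyme | reagent = Ac-DEVD-pNA substrate, 400 µM as added | times = 1 h enzyme–compound preincubation and 2 h substrate reaction, both 25 °C | benchmarks = low DMSO alone, high DMSO plus 5 µM PC-7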
MsrA act = bovine methionine sulfoxide reductase A activation. purified bovine MsrA, absorbance read-out. activation, % at 10.6 µM. 0.3% of 360,000 active; in the data active = activation above about 7.5%;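 note: 0% = vehicle and 100% = reference activator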
MsrA conf = confirmation of bovine MsrA inhibitors | shares compounds with MsrA inhibitor | purified bovine MsrA, absorbance read-out | AID 651822 | 41% of 2,300 active | inhibition, % at 15.5 µM;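 note: coupled to thioredoxin reductase with NADPH and selenocystamine and DMSO as substrate; 0% = vehicle only and 100% = full effect of reference inhibitor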
The depositor's hits bear a star; · = not tested or not shown. Cut-off read from the data, not from the text of the source, unless noted: active = inhibition above about 4.5%; inactive = the rest.

SMILES | proCasp3 act | MsrA inhibitor | procasp7 counter | MsrA act | MsrA conf
O=C(N[C@H](Cc1ccccc1)C(=O)N1CCN(CC(=O)N2CCCC2)CC1)[C@H]1O[C@@H](n2ccc(=O)[nH]c2=O)[C@H](O)[C@@H]1O | · | -0.6 | · | · | ·
CCCCC1O[C@@H](C)[C@@H]2CN3CCc4c([nH]c5ccccc45)[C@@H]3C[C@@H]2N1C (stereo not given in full) | · | 1.3 | · | · | ·
COc1ccccc1C1Nc2ccccc2NC2=C1C(=O)CC(C)(C)C2 (stereo not given) | -1.4 | 5.4* | 3.4 | -4.4 | 3.6
COc1cc(/C=N/NC(=O)C(N)=O)cc(OC)c1O | 6.4 | 4.8* | -14.4 | -9.0 | 3.6
C[C@@H]1C=CCCO[C@]12C(=O)N(Cc1ccc(Br)cc1)c1cccc(Br)c12 | · | 1.6 | · | · | ·
CC(C)(C)OC(=O)N1CCC[C@@H]1C(=O)N1CCC[C@H]1C(=O)NCc1ccccc1 | · | -0.2 | · | · | ·
C/C(=N\Nc1ccc(S(N)(=O)=O)cc1[N+](=O)[O-])c1ccc2c(c1)OCO2 | · | 20.6* | · | -3.1 | 15.3*
COC(=O)c1cc2c(c3c4cc(F)ccc4n(S(=O)(=O)c4ccc(OC)cc4)c13)C(=O)N(Cc1ccccc1OC)C2 | · | 0.6 | · | · | ·
Cc1cnc(N)c2c(=O)oc3ccccc3c12 | 11.4 | 0.2 | 11.2 | -2.5 | ·
CC1(C)CC(=O)C=C(C#CC2CC2)C1 | · | 0.1 | · | · | ·
COCCCNc1nc2nonc2nc1N1CCN(C2CCCC2)CC1 | -7.4 | 2.5 | 7.1 | -1.8 | ·
COc1ccc(-c2cc3nc4c(c(N5CCC6(CC5)OCCO6)n3n2)CCC4)cc1 | -0.6 | -0.3 | -5.3 | 3.1 | ·
Cc1c(OCC(=O)N(C)C)ccc2c(-c3ccccc3)cc(=O)oc12 | 1.7 | 17.9* | -1.9 | -5.7 | 16.4*
CCOC(=O)Cc1csc(NC(=O)Cc2ccccc2)n1 | 3.0 | 0.6 | -14.1 | -6.9 | ·
COC(=O)c1ccsc1NS(C)(=O)=O | · | 0.3 | · | · | ·
COc1ccc(C(C)=O)cc1CSCCC(=O)O | 0.6 | -0.6 | 0.3 | -7.5 | ·
O=C(O)CSc1cc(NS(=O)(=O)c2ccc(Br)cc2)c2ccccc2c1O | -17.8 | 4.9* | -20.5 | 9.3* | -0.7
Cc1ccc(-c2nc(NCCN(C)C)c3ccccc3n2)cc1 | -2.8 | 0.2 | 1.7 | -7.8 | ·
O=C(Nc1ccc2nc(-c3ccco3)[nH]c2c1)c1ccco1 | -1.9 | 5.1* | -10.4 | -2.7 | 3.7
Nc1n[nH]c(N)c1N=Nc1ccc(F)cc1 | -7.0 | 3.1 | 2.0 | -1.6 | ·
CCOC(=O)c1cc(C(=O)OCC)c(=O)[nH]c1N1CCCCC1 | 8.7 | 7.5* | -10.2 | -5.3 | 3.1
Cc1nc2scc(-c3cccs3)c2c(=O)o1 | -3.7 | -0.6 | -7.0 | -0.2 | ·
CCCN(CCC)CCN1CCN(C(=O)[C@H](CCc2ccccc2)NC(=O)[C@H]2O[C@@H](n3cnc4c(N)ncnc43)[C@H](O)[C@@H]2O)CC1 | · | 1.5 | · | · | ·
CC(=O)c1ccc(-c2nc3ccccc3n2C)o1 | 5.2 | 6.7* | 4.5 | -1.1 | 2.5
COc1cc(/C=N/N=C/c2cc(OC)c(O)c(OC)c2)cc(OC)c1O | 1.9 | 6.0* | -12.3 | -11.1 | 5.8*
SMILES | proCasp3 act | MsrA inhibitor | procasp7 counter | MsrA act | MsrA conf
CC1CCN(N=Nc2nc3c([nH]2)c(=O)n(C)c(=O)n3C)CC1 | · | 7.8* | · | 0.8 | 5.5*
COc1ccc(-c2cc(C(F)(F)F)nc(SCC(=O)N(C)Cc3cn(C)nc3C)n2)cc1OC | -2.3 | 6.0* | -1.9 | -7.8 | 3.9
O=C(NCC1CCN(C(=O)C(=O)c2cc3ccccc3o2)CC1)c1ccc2c(c1)OCC2 | · | 1.3 | · | · | ·
COc1ccc(N2CC(C(=O)N/N=C/c3cc([N+](=O)[O-])ccc3O)CC2=O)cc1 (stereo not given) | -13.6 | 5.2* | 2.4 | -4.0 | 3.2
COc1ccc(/C=N\N=C2/SC(CC(=O)O)C(=O)N2c2ccc(O)cc2)cc1OC (stereo not given) | -9.7 | 5.9* | 2.8 | -5.9 | 4.9*
O=[N+]([O-])c1cc(S(=O)(=O)Nc2ccccc2)ccc1NCc1ccccc1 | 4.8 | 0.2 | -5.5 | 1.0 | ·
CN1C(=O)C2(c3ccccc31)c1c(oc3ccccc3c1=O)C(=O)N2CCCO (stereo not given) | 1.0 | -0.4 | 4.0 | -2.0 | ·
Cc1ccc(-n2c(SCC(=O)O)nc3c(sc(=S)n3-c3ccc(C)c(C)c3)c2=O)cc1 | -2.1 | 3.0 | -9.9 | -3.0 | ·
Oc1c(Br)cc(/C=N/Nc2ccc(Cl)nn2)cc1Br | -1.8 | 5.9* | -6.5 | -6.2 | 3.4
C/C(=N/O)c1cc(C(C)(C)C)c(O)c(C(C)(C)C)c1 | -7.5 | 11.9* | -1.8 | -7.0 | 11.4*
CN(C)/C=C1\N=C(c2ccccc2)OC1=O | -0.7 | 8.9* | -5.3 | -11.0 | 6.0*
COc1ccc2ccccc2c1CN1CCN(c2ncc(Cc3ccccc3)cn2)CC1 | · | 2.3 | · | · | ·
Cc1ccc(S(=O)(=O)N2CCN(S(=O)(=O)c3ccc(C)cc3)C2)cc1 | -3.3 | 5.5* | -3.1 | -5.1 | 1.9
O=C(O)c1ccc2c(=O)n3c(nc2c1)/C(=C/c1ccc(F)cc1)CC3 | -6.0 | 5.5* | -12.6 | -1.6 | 4.4
COc1ccc(N2C(=O)/C(=C/N(C)C)NC2=S)cc1 | 12.3 | 7.3* | 0.5 | -3.8 | 5.8*
Nc1nc2c(ncn2[C@@H]2O[C@H](C(=O)N[C@H](Cc3ccccc3)C(=O)NCc3ccc4c(c3)OCO4)[C@@H](O)[C@H]2O)c(=O)[nH]1 | · | 1.4 | · | · | ·
NNc1nc(-c2ccccc2)c2cc(Cl)ccc2n1 | -12.8 | 1.1 | -1.9 | -1.4 | ·
O=C(N/N=C\C=C\c1ccc2c(c1)OCO2)c1ccc(F)cc1 | -2.2 | 6.4* | -2.1 | -5.1 | 4.9*
Cc1cc(/C=C(/C#N)C(=O)O)c(C)n1-c1cccc2ccccc12 | -7.1 | 5.7* | 0.7 | -2.7 | 4.9*
COCCCNC(=O)c1cccs1 | -0.6 | 0.9 | 12.8 | -0.6 | ·
COc1cccc(NC(=O)N2CCN(c3cccc(C)c3)C(C)C2)c1 (stereo not given) | -0.6 | -0.5 | 10.0 | 4.6 | ·
Cc1ccnc(N=Cc2nc(-c3ccccc3Br)oc2O)c1 | 7.0 | 6.5* | -4.8 | -4.8 | 0.9
CCC(CC)=NNc1ccc(S(N)(=O)=O)cc1[N+](=O)[O-] | -0.9 | -0.2 | 3.5 | -0.9 | ·
Cc1nc(N/N=C/c2ccc(O)cc2O)cc(N2CCOCC2)n1 | 1.2 | 4.8* | 1.6 | -3.7 | 4.3
CCC(C)N(Cc1ccc(OC)cc1OC)S(=O)(=O)c1cc(Br)ccc1Br (stereo not given) | · | -0.3 | · | · | ·
Cc1ccc(S(=O)(=O)/N=C/c2ccc(N(C)C)cc2)cc1 | 5.2 | 6.7* | 3.7 | -12.2 | 2.1

Assay outcomes (PubChem)
